Results published in ChEMBL document CHEMBL4689842, “EUbOPEN Chemogenomics Library wave 1” (2021).

Legend:
Format in all cases: toxicity, cell-based
Fibroblast [1] = experiment: Multiplex assay against human fibroblast
How it was run: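 Phenotypes for tubulin, mitochondrial mass and membrane permeability are expressed as per cents of healthy-nucleus cells. Cells were stained live at seeding with Hoechst33342, BioTracker Green Microtubule Cytoskeleton Dye, MitoTracker Red and Annexin V Alexa Fluor 680, then imaged after compound addition on a CQ1 microscope at 37°C and 5% CO2. Machine-learning gating in CellPathfinder separated Hoechst high-intensity objects from normal cells, divided normal cells by nuclear state (healthy, pyknosed, fragmented) and divided pyknosed cells into mitotic or apoptotic.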

U2OS = experiment: Incucyte cell viability with U2OS; details: human, 10 µM, compound concentration 10 uM; also: filed as whole numbers so only -1 and 0 and 1 occur
Fibroblast [2] = experiment: Incucyte cell viability with human fibroblast; details: 10 µM, compound concentration 10 uM; also: filed as whole numbers so only -1 and 0 and 1 occur
HEK-293T = experiment: Incucyte cell viability with HEK293T; details: human, 10 µM, compound concentration 10 uM; also: filed as whole numbers so only -1 and 0 and 1 occur
[3] = 12 h, 1 µM, compound concentration 1 uM, replicate 1
[4] = 12 h, 1 µM, compound concentration 1 uM, replicate 2
[5] = 12 h, 10 µM, compound concentration 10 uM, replicate 1
[6] = 12 h, 10 µM, compound concentration 10 uM, replicate 2
[7] = 24 h, 1 µM, compound concentration 1 uM, replicate 1
[8] = 24 h, 1 µM, compound concentration 1 uM, replicate 2
[9] = 24 h, 10 µM, compound concentration 10 uM, replicate 1
[10] = 24 h, 10 µM, compound concentration 10 uM, replicate 2
[11] = 48 h, 1 µM, compound concentration 1 uM, replicate 1
[12] = 48 h, 1 µM, compound concentration 1 uM, replicate 2
[13] = 48 h, 10 µM, compound concentration 10 uM, replicate 1
[14] = 48 h, 10 µM, compound concentration 10 uM, replicate 2
[15] = 6 h, replicate number 2, timepoint 6 hours
[16] = 12 h, replicate number 1, timepoint 12 hours
[17] = 18 h, replicate number 1, timepoint 18 hours
[18] = 24 h, replicate number 1, timepoint 24 hours
[19] = 0 h, replicate number 1, timepoint 0 hours
[20] = 6 h, replicate number 1, timepoint 6 hours

Nc1nc2c(c(N3CCNCC3)n1)CCC1=C2[C@@H]2CCCC[C@@H]2O1
Population Apoptotic (%) (Fibroblast [1]; [3]): 67%
Population Fragmented Nuclei (%) (Fibroblast [1]; [3]): 37%
Population Healthy Nuclei (%) (Fibroblast [1]; [3]): 42%
Population Hoechst High Intensity Objects (%) (Fibroblast [1]; [3]): 15%
Population Membrane Permeable-Phenotype (%) (Fibroblast [1]; [3]): 10%
Population Mitochondria Different-Phenotype (%) (Fibroblast [1]; [3]): 1%
Population Mitotic Cells (%) (Fibroblast [1]; [3]): 32%
Population Normal (%) (Fibroblast [1]; [3]): 84%
Population Pyknosed Nuclei (%) (Fibroblast [1]; [3]): 20%
Population Tubulin-Different-Phenotype (%) (Fibroblast [1]; [3]): 20%
Total Cell Count (Fibroblast [1]; [3]): 182
Population Apoptotic (%) (Fibroblast [1]; [4]): 0%
Population Fragmented Nuclei (%) (Fibroblast [1]; [4]): 20%
Population Healthy Nuclei (%) (Fibroblast [1]; [4]): 61%
Population Membrane Permeable-Phenotype (%) (Fibroblast [1]; [4]): 8%
Population Mitochondria Different-Phenotype (%) (Fibroblast [1]; [4]): 27%
Population Mitotic Cells (%) (Fibroblast [1]; [4]): 100%
Population Pyknosed Nuclei (%) (Fibroblast [1]; [4]): 18%
Population Tubulin-Different-Phenotype (%) (Fibroblast [1]; [4]): 21%
Total Cell Count (Fibroblast [1]; [4]): 71
Population Apoptotic (%) (Fibroblast [1]; [5]): 56%
Population Fragmented Nuclei (%) (Fibroblast [1]; [5]): 22%
Population Healthy Nuclei (%) (Fibroblast [1]; [5]): 34%
Population Hoechst High Intensity Objects (%) (Fibroblast [1]; [5]): 42%
Population Membrane Permeable-Phenotype (%) (Fibroblast [1]; [5]): 4%
Population Mitochondria Different-Phenotype (%) (Fibroblast [1]; [5]): 13%
Population Mitotic Cells (%) (Fibroblast [1]; [5]): 43%
Population Normal (%) (Fibroblast [1]; [5]): 57%
Population Pyknosed Nuclei (%) (Fibroblast [1]; [5]): 43%
Population Tubulin-Different-Phenotype (%) (Fibroblast [1]; [5]): 52%
Total Cell Count (Fibroblast [1]; [5]): 220
Population Apoptotic (%) (Fibroblast [1]; [6]): 27%
Population Fragmented Nuclei (%) (Fibroblast [1]; [6]): 9%
Population Healthy Nuclei (%) (Fibroblast [1]; [6]): 68%
Population Hoechst High Intensity Objects (%) (Fibroblast [1]; [6]): 3%
Population Membrane Permeable-Phenotype (%) (Fibroblast [1]; [6]): 25%
Population Mitochondria Different-Phenotype (%) (Fibroblast [1]; [6]): 87%
Population Mitotic Cells (%) (Fibroblast [1]; [6]): 72%
Population Normal (%) (Fibroblast [1]; [6]): 96%
Population Pyknosed Nuclei (%) (Fibroblast [1]; [6]): 21%
Population Tubulin-Different-Phenotype (%) (Fibroblast [1]; [6]): 92%
Total Cell Count (Fibroblast [1]; [6]): 106
Population Apoptotic (%) (Fibroblast [1]; [7]): 55%
Population Fragmented Nuclei (%) (Fibroblast [1]; [7]): 30%
Population Healthy Nuclei (%) (Fibroblast [1]; [7]): 50%
Population Hoechst High Intensity Objects (%) (Fibroblast [1]; [7]): 24%
Population Membrane Permeable-Phenotype (%) (Fibroblast [1]; [7]): 21%
Population Mitochondria Different-Phenotype (%) (Fibroblast [1]; [7]): 2%
Population Mitotic Cells (%) (Fibroblast [1]; [7]): 44%
Population Normal (%) (Fibroblast [1]; [7]): 75%
Population Pyknosed Nuclei (%) (Fibroblast [1]; [7]): 19%
Population Tubulin-Different-Phenotype (%) (Fibroblast [1]; [7]): 47%
Total Cell Count (Fibroblast [1]; [7]): 198
Population Apoptotic (%) (Fibroblast [1]; [8]): 20%
Population Fragmented Nuclei (%) (Fibroblast [1]; [8]): 22%
Population Healthy Nuclei (%) (Fibroblast [1]; [8]): 57%
Population Hoechst High Intensity Objects (%) (Fibroblast [1]; [8]): 8%
Population Membrane Permeable-Phenotype (%) (Fibroblast [1]; [8]): 6%
Population Mitochondria Different-Phenotype (%) (Fibroblast [1]; [8]): 20%
Population Mitotic Cells (%) (Fibroblast [1]; [8]): 80%
Population Normal (%) (Fibroblast [1]; [8]): 91%
Population Pyknosed Nuclei (%) (Fibroblast [1]; [8]): 20%
Population Tubulin-Different-Phenotype (%) (Fibroblast [1]; [8]): 16%
Total Cell Count (Fibroblast [1]; [8]): 82
Population Apoptotic (%) (Fibroblast [1]; [9]): 57%
Population Fragmented Nuclei (%) (Fibroblast [1]; [9]): 20%
Population Healthy Nuclei (%) (Fibroblast [1]; [9]): 36%
Population Hoechst High Intensity Objects (%) (Fibroblast [1]; [9]): 45%
Population Membrane Permeable-Phenotype (%) (Fibroblast [1]; [9]): 12%
Population Mitochondria Different-Phenotype (%) (Fibroblast [1]; [9]): 16%
Population Mitotic Cells (%) (Fibroblast [1]; [9]): 42%
Population Normal (%) (Fibroblast [1]; [9]): 55%
Population Pyknosed Nuclei (%) (Fibroblast [1]; [9]): 43%
Population Tubulin-Different-Phenotype (%) (Fibroblast [1]; [9]): 43%
Total Cell Count (Fibroblast [1]; [9]): 240
Population Apoptotic (%) (Fibroblast [1]; [10]): 33%
Population Fragmented Nuclei (%) (Fibroblast [1]; [10]): 8%
Population Healthy Nuclei (%) (Fibroblast [1]; [10]): 46%
Population Hoechst High Intensity Objects (%) (Fibroblast [1]; [10]): 2%
Population Membrane Permeable-Phenotype (%) (Fibroblast [1]; [10]): 22%
Population Mitochondria Different-Phenotype (%) (Fibroblast [1]; [10]): 79%
Population Mitotic Cells (%) (Fibroblast [1]; [10]): 66%
Population Normal (%) (Fibroblast [1]; [10]): 97%
Population Pyknosed Nuclei (%) (Fibroblast [1]; [10]): 45%
Population Tubulin-Different-Phenotype (%) (Fibroblast [1]; [10]): 69%
Total Cell Count (Fibroblast [1]; [10]): 109
Population Apoptotic (%) (Fibroblast [1]; [11]): 71%
Population Fragmented Nuclei (%) (Fibroblast [1]; [11]): 44%
Population Healthy Nuclei (%) (Fibroblast [1]; [11]): 45%
Population Hoechst High Intensity Objects (%) (Fibroblast [1]; [11]): 34%
Population Membrane Permeable-Phenotype (%) (Fibroblast [1]; [11]): 10%
Population Mitochondria Different-Phenotype (%) (Fibroblast [1]; [11]): 1%
Population Mitotic Cells (%) (Fibroblast [1]; [11]): 28%
Population Normal (%) (Fibroblast [1]; [11]): 65%
Population Pyknosed Nuclei (%) (Fibroblast [1]; [11]): 10%
Population Tubulin-Different-Phenotype (%) (Fibroblast [1]; [11]): 22%
Total Cell Count (Fibroblast [1]; [11]): 296
Population Apoptotic (%) (Fibroblast [1]; [12]): 41%
Population Fragmented Nuclei (%) (Fibroblast [1]; [12]): 34%
Population Healthy Nuclei (%) (Fibroblast [1]; [12]): 56%
Population Membrane Permeable-Phenotype (%) (Fibroblast [1]; [12]): 13%
Population Mitochondria Different-Phenotype (%) (Fibroblast [1]; [12]): 2%
Population Mitotic Cells (%) (Fibroblast [1]; [12]): 58%
Population Pyknosed Nuclei (%) (Fibroblast [1]; [12]): 9%
Population Tubulin-Different-Phenotype (%) (Fibroblast [1]; [12]): 36%
Total Cell Count (Fibroblast [1]; [12]): 204
Population Apoptotic (%) (Fibroblast [1]; [13]): 41%
Population Fragmented Nuclei (%) (Fibroblast [1]; [13]): 20%
Population Healthy Nuclei (%) (Fibroblast [1]; [13]): 50%
Population Hoechst High Intensity Objects (%) (Fibroblast [1]; [13]): 49%
Population Membrane Permeable-Phenotype (%) (Fibroblast [1]; [13]): 6%
Population Mitochondria Different-Phenotype (%) (Fibroblast [1]; [13]): 11%
Population Mitotic Cells (%) (Fibroblast [1]; [13]): 58%
Population Normal (%) (Fibroblast [1]; [13]): 50%
Population Pyknosed Nuclei (%) (Fibroblast [1]; [13]): 29%
Population Tubulin-Different-Phenotype (%) (Fibroblast [1]; [13]): 58%
Total Cell Count (Fibroblast [1]; [13]): 244
Population Apoptotic (%) (Fibroblast [1]; [14]): 38%
Population Fragmented Nuclei (%) (Fibroblast [1]; [14]): 27%
Population Healthy Nuclei (%) (Fibroblast [1]; [14]): 49%
Population Hoechst High Intensity Objects (%) (Fibroblast [1]; [14]): 47%
Population Membrane Permeable-Phenotype (%) (Fibroblast [1]; [14]): 9%
Population Mitochondria Different-Phenotype (%) (Fibroblast [1]; [14]): 10%
Population Mitotic Cells (%) (Fibroblast [1]; [14]): 61%
Population Normal (%) (Fibroblast [1]; [14]): 52%
Population Pyknosed Nuclei (%) (Fibroblast [1]; [14]): 23%
Population Tubulin-Different-Phenotype (%) (Fibroblast [1]; [14]): 52%
Total Cell Count (Fibroblast [1]; [14]): 215
Growth Rate (U2OS; 0 h, replicate number 2, timepoint 0 hours): 0
Growth Rate (U2OS; [15]): 1
Growth Rate (U2OS; [16]): 1
Growth Rate (U2OS; [17]): 1
Growth Rate (U2OS; [18]): 1
Growth Rate (Fibroblast [2]; [19]): 0
Growth Rate (Fibroblast [2]; [20]): 1
Growth Rate (Fibroblast [2]; [15]): 0
Growth Rate (Fibroblast [2]; [16]): 0
Growth Rate (Fibroblast [2]; [17]): 0
Growth Rate (Fibroblast [2]; [18]): 0
Growth Rate (HEK-293T; [19]): 0
Growth Rate (HEK-293T; [20]): 1
Growth Rate (HEK-293T; [15]): 0
Growth Rate (HEK-293T; [16]): 1
Growth Rate (HEK-293T; 12 h, replicate number 2, timepoint 12 hours): 0
Growth Rate (HEK-293T; [17]): 0
Growth Rate (HEK-293T; [18]): 0
